In brackets after ≈: the same amount, converted by molar mass.
Tests used:
[1] = test system: Mycobacterium tuberculosis; assay: Antimycobacterial activity against isoniazid-resistant Mycobacterium tuberculosis MYC5165 after 6 days by MTT assay; type: functional, organism-based; conditions: MYC5165, 144 h
Outline: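 Twofold serial compound dilutions in Middlebrook 7H9 broth were inoculated with bacterial suspension in 7H9 (H37Rv, or INH-resistant MYC5165) and incubated 6 days. MTT (1 mg/mL) was then added, followed by 1 more day of incubation, solubilisation buffer, and OD read at 570 nm. MIC was the lowest concentration inhibiting growth relative to untreated bacilli, and IC50 was also determined.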

[2] = test system: Mycobacterium tuberculosis; assay: Ratio of MIC for isoniazid to compound MIC isoniazid-resistant Mycobacterium tuberculosis MYC5165 after 6 days by MTT assay; type: functional
[3] = Selectivity ratio of CC50 for human MRC5 cells to MIC for isoniazid-resistant Mycobacterium tuberculosis MYC5165; type: functional

SMILES | MIC [1] | IC50 [1] | Ratio [2] | Ratio [3]
NNC(=O)c1ccncc1 [ISONIAZID] | 12.5 µM (≈ 1.71 µg/mL) |  |  | 
N=C(N)NCCc1cc2c(O)c(c1)Cc1cc(CCNC(=N)N)cc(c1O)Cc1cc(CCNC(=N)N)cc(c1O)Cc1cc(CCNC(=N)N)cc(c1O)C2.O=C(O)C(F)(F)F | 0.8 µM | 0.1 µM | 15 | 256
Cc1ccc(-c2ccc(COc3c4cc(CCN)cc3Cc3cc(CCN)cc(c3O)Cc3cc(CCN)cc(c3OCc3ccc(-c5ccc(C)cn5)nc3)Cc3cc(CCN)cc(c3O)C4)cn2)nc1 | 1.6 µM (≈ 1.54 µg/mL) | 0.5 µM |  | 
Cc1csc(-c2nc(COc3c4cc(CCNC(=N)N)cc3Cc3cc(CCNC(=N)N)cc(c3O)Cc3cc(CCNC(=N)N)cc(c3OCc3csc(-c5nc(C)cs5)n3)Cc3cc(CCNC(=N)N)cc(c3O)C4)cs2)n1.O=C(O)C(F)(F)F | 0.1 µM | < 0.1 µM | 125 | 6
Cc1ccc(-c2ccc(COc3c4cc(CCNC(=N)N)cc3Cc3cc(CCNC(=N)N)cc(c3O)Cc3cc(CCNC(=N)N)cc(c3OCc3ccc(-c5ccc(C)cn5)nc3)Cc3cc(CCNC(=N)N)cc(c3O)C4)cn2)nc1.O=C(O)C(F)(F)F | 0.4 µM | 0.1 µM | 15 | 85
NCCc1cc2c(O)c(c1)Cc1cc(CCN)cc(c1O)Cc1cc(CCN)cc(c1O)Cc1cc(CCN)cc(c1O)C2 | 3.2 µM (≈ 1.91 µg/mL) | 0.7 µM |  | 
O=C(O)c1cn(C2CC2)c2cc(N3CCNCC3)c(F)cc2c1=O [CIPROFLOXACIN] | 2.5 µM (≈ 0.828 µg/mL) |  |  | 
